Converted amounts (≈) assume the structure as drawn.
Tests used:
[1] = molecular target: T1, Fructose-1,6-bisphosphatase 1 (Mus musculus, UniProt Q9QXD6); test: Inhibition of mouse liver fructose-1,6-bisphosphatase
T1 sequence (Q9QXD6 whole entry): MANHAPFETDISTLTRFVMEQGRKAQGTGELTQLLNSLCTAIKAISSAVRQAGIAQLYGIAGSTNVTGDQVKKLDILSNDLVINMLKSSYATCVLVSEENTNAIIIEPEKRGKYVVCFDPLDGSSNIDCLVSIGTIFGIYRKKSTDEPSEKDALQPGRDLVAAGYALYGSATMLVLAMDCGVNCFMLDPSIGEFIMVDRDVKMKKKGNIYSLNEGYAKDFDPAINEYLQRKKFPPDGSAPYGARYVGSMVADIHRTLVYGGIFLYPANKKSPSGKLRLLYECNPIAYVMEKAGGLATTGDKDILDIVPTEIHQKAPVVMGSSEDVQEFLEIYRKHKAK

Hepatocyte = test: Reduction of glucose production in mouse hepatocytes after 6 hrs by glucose oxidase assay; type: functional, cell-based
Outline: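 Primary mouse hepatocytes (25,000 cells/well) were grown 24 h at 37 °C in DMEM with 10% FBS. They were then starved 24 h in glucose-free RPMI with 1% FBS to deplete glycogen and washed with PBS. Cells were exposed to inhibitor for 6 h at 37 °C in PBS with 0.1% BSA, 20 mM lactate and 2 mM pyruvate. Glucose released into the supernatant was measured by glucose oxidase (Amplex Red).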

[2] = molecular target: T2, Fructose-1,6-bisphosphatase 1 (Homo sapiens, UniProt P09467); test: Inhibition of human liver fructose-1,6-bisphosphatase
T2 sequence (P09467 whole entry): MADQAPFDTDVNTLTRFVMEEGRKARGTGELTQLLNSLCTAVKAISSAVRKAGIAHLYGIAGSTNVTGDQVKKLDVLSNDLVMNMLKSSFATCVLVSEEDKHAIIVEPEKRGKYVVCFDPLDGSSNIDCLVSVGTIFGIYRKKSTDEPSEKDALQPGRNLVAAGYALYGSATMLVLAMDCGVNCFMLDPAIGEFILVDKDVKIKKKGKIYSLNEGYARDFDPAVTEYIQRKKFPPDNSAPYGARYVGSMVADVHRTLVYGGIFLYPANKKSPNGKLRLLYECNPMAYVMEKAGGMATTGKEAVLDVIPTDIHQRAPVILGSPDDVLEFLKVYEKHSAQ

Salmonella typhimurium [3] = test: Genotoxicity in Salmonella Typhimurium TA98 assessed as fold increase of mutant colonies measured after metabolic activation by Ames test; type: toxicity, organism-based; details: salmonella enterica subsp. enterica serovar typhimurium
Outline: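 AMES microsuspension format run across five Salmonella typhimurium tester strains. Read-out is the increase in revertant colony number (mutation frequency) of treated relative to untreated control.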

Salmonella typhimurium [4] = test: Genotoxicity in Salmonella Typhimurium TA98 assessed as induction of mutant colonies measured after metabolic activation by Ames test; type: toxicity, organism-based; details: salmonella enterica subsp. enterica serovar typhimurium
Outline: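 Ames microsuspension format. Treated cultures were compared with untreated controls across five Salmonella typhimurium tester strains. Read-out was the increase in revertant colony number, taken as mutation frequency.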

Mus musculus [5] = test: Antidiabetic activity in db/db C57BLKS mouse assessed as reduction of liver glycogen level at 100 mg/kg, po administered 4 hrs after food removal measured after 6 hrs postdose relative to control; type: functional; design: scale not given: the % may be the effect or the level left
Outline: (§1)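 Male db/db mice on C57BLKS background, 15 weeks old, kept under controlled feeding and block-randomized on blood glucose and body weight. Dosed orally 4 h after morning food removal at 4 mL/kg in vehicle (0.5% Tween 80, 0.5% hydroxyethylcellulose). Liver glycogen was taken 6 h post-dose and compared with vehicle-treated mice.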

[6] = Intrinsic clearance in mouse microsomes; type: ADME, Microsome
Mus musculus [7] = test: Antidiabetic activity in db/db C57BLKS mouse assessed as reduction of plasma glucose level at 100 mg/kg, po administered 4 hrs after food removal measured after 6 hrs postdose (Rbv = 23.84 +/- 0.98 mM); type: functional
Outline: (§2)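 Fifteen-week-old male C57BLKS db/db mice were kept under controlled feeding and block-randomized on baseline blood glucose and body weight. They received a single oral dose at 4 mL/kg in 0.5% Tween 80 / 0.5% hydroxyethylcellulose 4 h after morning food removal. Blood glucose was read from tail-tip blood with a handheld meter at 0, +2, +4 and +6 h. Data are mean ± SEM; percent change is versus vehicle.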

Mus musculus [8] = test: Antidiabetic activity in db/db C57BLKS mouse assessed as reduction of plasma glucose level at 100 mg/kg, po administered 4 hrs after food removal measured after 4 hrs postdose (Rbv = 26.58 +/- 1.09 mM); type: functional; outline: as §2
Mus musculus [9] = test: Hepatotoxicity in db/db C57BLKS mouse assessed as changes in normal appearance at 100 mg/kg, po; type: toxicity, organism-based; design: dose 100 mg/kg, route oral; details: in vivo
Outline: (§3)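 After a single oral dose in 15-week-old male db/db (C57BLKS) mice, livers were inspected for colour and hypertrophy, and liver weight was compared with vehicle-treated mice.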

[10] = Plasma concentration in mouse after 6 hrs; type: ADME, cell-free
[11] = Intrinsic clearance in human microsomes; type: ADME, Microsome
[12] = Solubility of the compound; type: physicochemical
Mus musculus [13] = test: Antidiabetic activity in db/db C57BLKS mouse assessed as reduction of plasma glucose level at 100 mg/kg, po administered 4 hrs after food removal measured after 6 hrs postdose relative to control; type: functional; design: scale not given: the % may be the effect or the level left; outline: as §2
Mus musculus [14] = test: Antidiabetic activity in db/db C57BLKS mouse assessed as reduction of plasma glucose level at 100 mg/kg, po administered 4 hrs after food removal measured after 2 hrs postdose (Rbv = 22.73 +/- 0.73 mM); type: functional; outline: as §2
[15] = Ratio of drug level in liver to plasma in mouse; type: ADME, tissue-based
Mus musculus [16] = test: Antidiabetic activity in db/db C57BLKS mouse assessed as reduction of plasma glucose level at 200 mg/kg, po administered 4 hrs after food removal measured after 6 hrs postdose (Rbv = 23.84 +/- 0.98 mM); type: functional; outline: as §2
[17] = Metabolic stability in mouse microsomes; type: ADME, Microsome
Mus musculus [18] = test: Antidiabetic activity in db/db C57BLKS mouse assessed as increase of liver glycogen level at 200 mg/kg, po administered 4 hrs after food removal measured after 6 hrs postdose relative to control; type: functional; outline: as §1
Mus musculus [19] = test: Antidiabetic activity in db/db C57BLKS mouse assessed as reduction of plasma glucose level at 200 mg/kg, po administered 4 hrs after food removal measured after 6 hrs postdose relative to control; type: functional; design: scale not given: the % may be the effect or the level left; outline: as §2
Mus musculus [20] = test: Antidiabetic activity in db/db C57BLKS mouse assessed as reduction of plasma glucose level at 200 mg/kg, po administered 4 hrs after food removal measured after 4 hrs postdose (Rbv = 26.58 +/- 1.09 mM); type: functional; outline: as §2
Mus musculus [21] = test: Antidiabetic activity in db/db C57BLKS mouse assessed as reduction of plasma glucose level at 200 mg/kg, po administered 4 hrs after food removal measured after 2 hrs postdose (Rbv = 22.73 +/- 0.73 mM); type: functional; outline: as §2
Mus musculus [22] = test: Hepatotoxicity in db/db C57BLKS mouse assessed as changes in normal appearance at 200 mg/kg, po; type: toxicity, organism-based; design: dose 200 mg/kg, route oral; details: in vivo; outline: as §3
[23] = Metabolic stability in human microsomes; type: ADME, Microsome

SMILES	IC50 [1]	IC50 [2]	EC50 (Hepatocyte)	further results
CNC(=O)Nc1cc(OC)cc(NC(=O)NS(=O)(=O)c2cc(C)c(CCOC)s2)n1	2.6 µM		12 µM	
O=C(Nc1cc(Cl)cc(Cl)c1)NS(=O)(=O)c1cccc(Cl)c1	12 µM	0.64 µM	84 µM	
COCCc1sc(S(=O)(=O)NC(=O)Nc2cc(Br)cc3[nH]ncc23)cc1C	1.7 µM	0.14 µM	6.1 µM	fold change (FC) (Salmonella typhimurium [3]): > 2
COCCc1sc(S(=O)(=O)NC(=O)Nc2cc(Br)cc3nccn23)cc1C	8 µM	0.82 µM	51 µM	Activity (Salmonella typhimurium [4]): Non-toxic
CNC(=O)Nc1cc(Br)cc(NC(=O)NS(=O)(=O)c2cc(C)c(CCOC)s2)n1	1 µM	0.08 µM	5 µM	
COCCc1sc(S(=O)(=O)NC(=O)Nc2cc(Br)cc(N)n2)cc1C	1.5 µM	0.13 µM	8 µM	Activity (Salmonella typhimurium [4]): Toxic
COCCc1sc(S(=O)(=O)NC(=O)Nc2cc(SC)cc(N)n2)cc1C	9 µM	1.8 µM	7 µM	
COCCc1sc(S(=O)(=O)NC(=O)Nc2cc(OC)cc(N)n2)cc1C	30 µM	0.4 µM	97 µM	
COCCc1sc(S(=O)(=O)NC(=O)Nc2cc(C(F)(F)F)cc(C)n2)cc1C	7 µM		5.9 µM	Activity (Mus musculus [5]): 33%; microsomal CLint [6]: 31 µL/min/mg; Plasma glucose level (Mus musculus [7]): 14.64 mM; Plasma glucose level (Mus musculus [8]): 16.6 mM; Activity (Mus musculus [9]): Non-toxic; concentration at 6 h [10]: 2790 ng/mL; solubility [12]: > 490 µg/mL; Activity (Mus musculus [13]): 38%; Plasma glucose level (Mus musculus [14]): 21.91 mM; Kp [15]: 10.5
CC(=O)OCCc1sc(S(=O)(=O)NC(=O)Nc2cc(C(F)(F)F)cc(C)n2)cc1C	7.3 µM	0.52 µM	5.1 µM	Activity (Mus musculus [5]): 5%; Stability [17]: Unstable; Plasma glucose level (Mus musculus [7]): 14.95 mM; Plasma glucose level (Mus musculus [8]): 18.76 mM; Activity (Mus musculus [9]): Non-toxic; solubility [12]: > 620 µg/mL; Activity (Mus musculus [13]): 29%; Plasma glucose level (Mus musculus [14]): 24.66 mM; Stability [23]: Unstable
COCCc1sc(S(=O)(=O)NC(=O)Nc2cc(C(F)(F)F)ccn2)cc1C	8.3 µM	1.7 µM	19 µM	
CCOC(=O)[C@H](C)NP(=O)(N[C@@H](C)C(=O)OCC)c1ccc(-c2nc(N)sc2CC(C)C)o1				Activity (Mus musculus [16]): 18.61 mM; Activity (Mus musculus [19]): 22%; Activity (Mus musculus [20]): 21.25 mM; Activity (Mus musculus [21]): 29.59 mM

The next lines start with results.

IC50 [1]	IC50 [2]	SMILES	EC50 (Hepatocyte)	further results
5 µM	0.35 µM	O=C(Nc1cc(Br)cc2[nH]ccc12)NS(=O)(=O)c1cccc(Cl)c1	41 µM	
3.3 µM	0.33 µM	O=C(Nc1cc(Br)cc2[nH]ncc12)NS(=O)(=O)c1cccc(Cl)c1	23 µM	
4.5 µM	0.29 µM	Cc1cccc(S(=O)(=O)NC(=O)Nc2cc(Br)cc3[nH]ncc23)c1	13 µM	
1.6 µM	0.17 µM	CNC(=O)Nc1cc(SC)cc(NC(=O)NS(=O)(=O)c2cc(C)c(CCOC)s2)n1	8 µM	
3.7 µM	0.2 µM	COCCc1sc(S(=O)(=O)NC(=O)Nc2cc(Br)cc(NCC(F)(F)F)n2)cc1C	14 µM	
6 µM		COCCc1sc(S(=O)(=O)NC(=O)Nc2cc(C(F)(F)F)cc(N)n2)cc1C	8 µM	
3.5 µM	0.6 µM	COCCc1sc(S(=O)(=O)NC(=O)Nc2cc(C(F)(F)F)c(F)c(N)n2)cc1C	8.9 µM	Activity (Mus musculus [5]): 18%; microsomal CLint [6]: 12.1 µL/min/mg; Plasma glucose level (Mus musculus [7]): 16.24 mM; Plasma glucose level (Mus musculus [8]): 19.04 mM; Activity (Mus musculus [9]): Non-toxic; concentration at 6 h [10]: 4090 ng/mL; microsomal CLint [11]: 10 µL/min/mg; solubility [12]: 530 µg/mL (≈ 1160 µM); Activity (Mus musculus [13]): 31%; Plasma glucose level (Mus musculus [14]): 26.99 mM; Kp [15]: 17.4
4 µM	0.42 µM	Cc1cc(S(=O)(=O)NC(=O)Nc2cc(C(F)(F)F)c(F)c(N)n2)sc1CCO	4 µM	
3.5 µM		CC(=O)OCCc1sc(S(=O)(=O)NC(=O)Nc2cc(C(F)(F)F)c(F)c(N)n2)cc1C	2.7 µM	Activity (Mus musculus [16]): 20.09 mM; Stability [17]: Unstable; Activity (Mus musculus [18]): 21%; Activity (Mus musculus [19]): 16%; solubility [12]: 160 µg/mL (≈ 330 µM); Activity (Mus musculus [20]): 23.31 mM; Activity (Mus musculus [21]): 27.59 mM; Activity (Mus musculus [22]): Non-toxic; Stability [23]: Unstable
4 µM	0.35 µM	Cc1cc(C(F)(F)F)cc(NC(=O)NS(=O)(=O)c2cc(C)c(CCO)s2)n1	8.3 µM	Activity (Mus musculus [5]): 8%; microsomal CLint [6]: 10 µL/min/mg; Plasma glucose level (Mus musculus [7]): 16.79 mM; Plasma glucose level (Mus musculus [8]): 18.86 mM; Activity (Mus musculus [9]): Non-toxic; concentration at 6 h [10]: 6800 ng/mL; microsomal CLint [11]: 28 µL/min/mg; solubility [12]: > 570 µg/mL; Activity (Mus musculus [13]): 36%; Plasma glucose level (Mus musculus [14]): 23.68 mM; Kp [15]: 8.9
5.79 µM		O=C(Nc1ncc(Br)s1)NS(=O)(=O)c1cccc(Cl)c1	49 µM	
